High-throughput results: PubChem BioAssay, several laboratories
Rows were chosen to be rich in hits. Some 1% of all compounds tested hit in one or more screens of this group.
FXN GAA850 act: activators of GAA850 frataxin (FXN) promoter | HEK293 lucGAA850 FXN promoter luciferase reporter, 24 h; percent of 10 µM SAHA response | activation, % at 6 µM | 360,000 compounds, 0.56% hits | AID 540364;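 active = activation above the average of all compounds screened plus 3 SD, cutoff fixed separately per campaign, cut at about 7.5% in these data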
CaV13 FRET inh: Primary screen for inhibitors of IQ motif and Ca2+-dependent inactivation inhibitor domain binding in CACNA1D, Förster resonance energy transfer in living cells, … | inhibition, % at 12.3 µM | 340,000 compounds, 0.098% hits | HEK cells, CFP/YFP FRET ICDI-IQ, plate reader, 10 min; percent FRET-ratio fall versus neutral wells | AID 743397;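 active = mean replicate inhibition of at least 30% and at least 1% of replicates passing that level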
XiGFP reactiv: activators of X-chromosome reactivation in mouse fibroblasts; AID 743238; activation, % at 7.58 µM; 360,000 compounds, 0.055% hits; XiGFP mouse fibroblasts, % GFP-positive cells imaging, 3 d; cells co-treated with 5-aza-dC sensitizer; scaled so ellipticine positive control = 100%;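 active = mean normalized replicate activation at least 10% and every replicate at or above 10%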
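System: XiGFP fibroblasts, SV40-immortalized. Medium: DMEM plus 5-aza-dC sensitizer. Doses: single point. Timing: 3 d treatment, 15 min room-temperature fixation. Control set: ellipticine 6 µM.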
GSIS activator: GLuc luminescence reporter in INS-1E cells, primary screen for activators of glucose-dependent secretion of insulin | INS-1E GLuc reporter insulin secretion, 2-3 h | activation, % at 16.6 µM | 370,000 compounds, 0.61% hits | AID 743287;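 active = lowest replicate activation of at least 40%, so every replicate reaches that level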
GAA30 FXN cntr: counter-screen for GAA850 frataxin promoter activators: GAA30 promoter activation; shares compounds with FXN GAA850 act; 1,900 compounds, 66% hits; activation, % at 6 µM; HEK293 lucGAA30 FXN promoter luciferase, 24 h; DMSO = 0%, 5 µM ipriflavone = 100%; AID 588350;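 active = mean activation above the mean of solvent-only control wells plus 3 SD, cut at about 22% in these data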;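 also: counterscreen of GAA850 promoter hits where activity marks nonselective or luminescence artifacts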
GAA850 confirm: confirmation of GAA850 frataxin (FXN) promoter activators; shares compounds with FXN GAA850 act; AID 588351; HEK293 lucGAA850 FXN promoter luciferase reporter, 24 h; 100% = activation by SAHA; 1,900 compounds, 86% hits; activation, % at 6 µM;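 active = mean activation above a set limit taken from the primary screen, cut at about 8% in these data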
A number is an active result; . = inactive; / = no result given.

SMILES | FXN GAA850 act | CaV13 FRET inh | XiGFP reactiv | GSIS activator | GAA30 FXN cntr | GAA850 confirm
Cc1cc(C(=O)Nc2sc(C)c(-c3ccc(F)cc3)c2C(N)=O)no1 | 8.4 | . | / | . | 106 | 31
CCNc1oc(-c2cccc3ccccc23)nc1C#N | . | . | / | / | / | /
CCNc1nc(CSc2ccccc2)nc2sc(C)c(C)c12 | 18 | . | . | . | . | 13
O=C(Nc1cccc(NC(=O)c2cccs2)c1)c1ccc(Br)o1 | . | . | . | . | / | /
COc1cccc2[nH]c3c(N4CCCCC4)ncnc3c12 | . | . | / | . | / | /
COc1cccc(/C=C/c2ccc3cccc(O)c3n2)c1 | 8.7 | . | . | . | . | 29
Fc1ccc(-n2cc(-c3ccccc3)c3c(=S)nc[nH]c32)cc1 | 8.5 | . | . | . | . | 13.5
Oc1ccc(-c2csc(-c3cccnc3)n2)cc1O | 13.8 | . | . | / | 62.1 | 31.1
Oc1ccc(-c2csc(-c3ccccc3)n2)cc1O | 8.8 | . | / | . | 40.8 | 33.6
COCc1cc(C)nc2sc(C(=O)Nc3cccc(OC)c3)c(N)c12 | 7.7 | . | . | . | 115 | 38
COc1ccc(CCN2C(=O)c3[nH]nc(-c4ccccc4O)c3C2c2ccccc2)cc1OC (configuration not stated) | 13.3 | . | / | / | . | 8.9
Cc1c(C(=O)NCCc2ccccc2)oc2ccccc12 | . | . | . | . | / | /
CCN(C[C@H]1N[C@@](CC)(C(=O)OC)[C@H]2C(=O)N(Cc3ccccc3)C(=O)[C@@H]12)S(=O)(=O)c1ccc(OC)cc1 | 11 | . | . | . | . | 9.0
COc1cccc(-c2ccc(SCc3ccccn3)nn2)c1 | 8.7 | . | . | . | 110 | 36
O=C(N(Cc1ccccc1)c1ccccn1)C12CC3CC(CC(C3)C1)C2 | 10.6 | . | / | / | 30.7 | 11.3
[O-][N+]1=c2ccc(Nc3ccccc3)cc2=NC12CCCCC2 | 10 | . | / | / | 46 | 70
COc1cccc(C(=O)/C=C/Nc2cc(C)ccc2O)c1 | 11.0 | . | / | / | 46.8 | 32.7
COc1ccc(CN2CCC2(C)C(=O)Nc2cccc(NS(C)(=O)=O)c2)c2ccccc12 (configuration not stated) | 17 | . | . | . | . | 19
Cc1cc(Br)ccc1NC(=O)CNC(=O)c1cnn(C)c1 | . | . | . | . | / | /
CC(=O)Nc1ccc2c(c1)C(=O)N(C)[C@H]1CC[C@H](CC(=O)NCc3ccc4c(c3)OCO4)O[C@H]1CO2 | / | / | . | . | / | /
CCCCn1c(N)c(N(CCOC)C(=O)c2ccc3c(c2)C(=O)N(c2ccccc2C)C3=O)c(=O)[nH]c1=O | . | . | . | . | / | /
CCN(CC)C(=S)SSC(=S)N(CC)CC | 20 | . | . | . | . | .
CC(C)NC(=O)Nc1ccc2c(c1)C(=O)N(C)[C@@H]1CC[C@H](CC(=O)NCc3ccc(F)cc3)O[C@H]1CO2 | / | / | . | . | / | /
CCOC(=O)c1c(CSC(=N)N)n(-c2ccc(Br)cc2)c2cc(Br)c(OC(C)=O)cc12 | . | . | . | . | / | /
CC1CC(=O)NN=C1c1ccc(N(C)C)c([N+](=O)[O-])c1 (configuration not stated) | 7.8 | . | / | . | 26 | 22
SMILES | FXN GAA850 act | CaV13 FRET inh | XiGFP reactiv | GSIS activator | GAA30 FXN cntr | GAA850 confirm
C[C@H]1CN([C@@H](C)CO)S(=O)(=O)c2ccc(-c3ccccc3)cc2O[C@H]1CN(C)C(=O)c1ccc2c(c1)OCO2 | / | / | . | . | / | /
C[C@@H]1CN([C@@H](C)CO)C(=O)c2cccc(NS(=O)(=O)c3ccccc3)c2O[C@@H]1CN(C)Cc1ccc(C(F)(F)F)cc1 | / | / | . | . | / | /
COc1ccccc1NC(=O)N[C@@H]1CC[C@H](CCNC(=O)Cc2ccccn2)O[C@H]1CO | / | / | . | . | / | /
O=C(Nc1ccc(N2CCOCC2)c(Cl)c1)c1ccc([N+](=O)[O-])o1 | 11 | . | . | . | 118 | 56
Nc1ccc(-c2nc3ncccc3o2)c(Cl)c1 | 8.7 | . | . | . | 108 | 41
CC(=O)Nc1cccc2c1O[C@@H](CN(C)C(=O)NC(C)C)[C@H](C)CN(C)C2=O | / | / | . | . | / | /
CO[C@H](CN(C)C(=O)c1ccc2c(c1)OCO2)[C@H](C)CN([C@H](C)CO)S(=O)(=O)c1ccccc1 | / | / | . | . | / | /
O=C(/C=C/c1ccc(NC(=O)c2ccccc2-c2ccccc2C(=O)O)cc1)c1ccccc1 | . | . | . | . | / | /
CCn1c(=N)c(C(=O)NC)cc2c(=O)n3cccc(C)c3nc21 | . | / | / | / | / | /
CN(C)/C=C/C(=O)c1ccc(Oc2ccccc2)cc1 | 7.8 | . | . | . | 103 | 33
O=C(Cc1ccccc1)NCC(=O)N/N=C/c1ccc(C(=O)O)cc1 | . | / | . | . | / | /
COc1cccc(C#Cc2ccc([C@H]3[C@@H](CO)N4C(=O)CN(S(=O)(=O)c5ccccc5C)C[C@@H]34)cc2)c1 | / | / | . | . | / | /
CCOC(=O)C(C)Oc1cccc2c(=O)n(CC(=O)Nc3cccc(OC)c3)ccc12 (configuration not stated) | . | . | . | . | / | /
CCOC(=O)C(C)Oc1cccc2c(=O)n(CC(=O)Nc3ccc4c(c3)OCCO4)ccc12 (configuration not stated) | 11 | . | . | / | . | .
Cc1ccc(OC(=O)N(C)C[C@@H]2OCc3ccccc3-c3ccccc3C(=O)N([C@@H](C)CO)C[C@@H]2C)cc1 | / | / | . | . | / | /
Cc1ccc(Nc2ncccc2C(N)=O)cc1[N+](=O)[O-] | 10 | . | . | . | 100 | 27
C[C@H](CO)N1C[C@H](C)[C@H](CN(C)C(=O)Nc2ccccc2)Oc2ccc(NC(=O)Cc3ccccc3)cc2C1=O | / | / | . | . | / | /
COc1ccccc1NC(=O)CC1C(=O)NCCN1C(=O)Nc1ccccc1 (configuration not stated) | 8.0 | / | / | . | . | 8.0
CNC[C@@H]1Oc2cc(C#Cc3ccc(OC)cc3)ccc2S(=O)(=O)N([C@@H](C)CO)C[C@H]1C | / | / | . | . | / | /
COc1ccc(N2C(=O)NC(NC(=O)C(C)(C)C)(C(F)(F)F)C2=O)cc1 (configuration not stated) | 9.2 | . | . | . | . | 8.2
COc1ccc(N2C(=O)C3CCCN3C2c2cccc(Br)c2)cc1 (configuration not stated) | 12 | . | . | . | . | 8.8
CN1c2ccc(Br)cc2[C@@H]2[C@@H](CCN2C(=O)Nc2cccc(F)c2)[C@@H]1CO | / | / | . | . | / | /
Cc1cc(C)c(C(CC(=O)c2cccs2)C(C#N)C#N)c(C)c1 (configuration not stated) | 9.0 | . | . | / | 100 | 61
CC(C)NC(=O)N[C@@H]1CC[C@@H](CC(=O)NCCN2CCCC2)O[C@@H]1CO | / | / | . | . | / | /
COc1ccc2c3c(n(C)c2c1)[C@@H](CO)N(C(=O)CN1CCOCC1)CC31CN(C(C)=O)C1 | / | / | . | . | / | /
